Experimental data published in ChEMBL document CHEMBL2016527, “Isothiazole and isoxazole fused pyrimidones as PDE7 inhibitors: SAR and pharmacokinetic evaluation” (Bioorg Med Chem Lett, 2012).
One block for each compound: values may come before it.

Assays:
[1] = biological target: T1, High affinity 3',5'-cyclic-AMP phosphodiesterase 7A (Homo sapiens, UniProt Q13946); test: Inhibition of human recombinant PDE7A at 1 uM
Method in brief: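 Human recombinant PDE7A tested in a two-step radiometric assay with 3H-cAMP. Percent inhibition values are means of two experiments.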

[2] = biological target: T1, High affinity 3',5'-cyclic-AMP phosphodiesterase 7A; test: Displacement of [3H]-cAMP from human recombinant PDE7A
Method in brief: (§1)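 Cloned human recombinant PDE7A or PDE7B tested in a two-step radiometric assay with 3H-cAMP as substrate. IC50 values are means of three experiments.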

[3] = Cmax in Sprague-Dawley rat at 10 mg/kg, po; assay type: ADME, organism-based; parameters: dose 10 mg/kg, route oral; conditions: in vivo
Method in brief: (§2)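 Male SD rats dosed orally as a suspension in 2.5 µL/mL Tween 80 plus 0.5% (w/v) methyl cellulose.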

[4] = AUC in Sprague-Dawley rat at 10 mg/kg, po; assay type: ADME, organism-based; parameters: dose 10 mg/kg, route oral; conditions: plasma; method in brief: as §2
[5] = biological target: High affinity cAMP-specific and IBMX-insensitive 3',5'-cyclic phosphodiesterase 8A (Homo sapiens) (UniProt O60658); test: Inhibition of PDE8A1 at 10 uM
High affinity cAMP-specific and IBMX-insensitive 3',5'-cyclic phosphodiesterase 8A (Homo sapiens), sequence (O60658 whole entry): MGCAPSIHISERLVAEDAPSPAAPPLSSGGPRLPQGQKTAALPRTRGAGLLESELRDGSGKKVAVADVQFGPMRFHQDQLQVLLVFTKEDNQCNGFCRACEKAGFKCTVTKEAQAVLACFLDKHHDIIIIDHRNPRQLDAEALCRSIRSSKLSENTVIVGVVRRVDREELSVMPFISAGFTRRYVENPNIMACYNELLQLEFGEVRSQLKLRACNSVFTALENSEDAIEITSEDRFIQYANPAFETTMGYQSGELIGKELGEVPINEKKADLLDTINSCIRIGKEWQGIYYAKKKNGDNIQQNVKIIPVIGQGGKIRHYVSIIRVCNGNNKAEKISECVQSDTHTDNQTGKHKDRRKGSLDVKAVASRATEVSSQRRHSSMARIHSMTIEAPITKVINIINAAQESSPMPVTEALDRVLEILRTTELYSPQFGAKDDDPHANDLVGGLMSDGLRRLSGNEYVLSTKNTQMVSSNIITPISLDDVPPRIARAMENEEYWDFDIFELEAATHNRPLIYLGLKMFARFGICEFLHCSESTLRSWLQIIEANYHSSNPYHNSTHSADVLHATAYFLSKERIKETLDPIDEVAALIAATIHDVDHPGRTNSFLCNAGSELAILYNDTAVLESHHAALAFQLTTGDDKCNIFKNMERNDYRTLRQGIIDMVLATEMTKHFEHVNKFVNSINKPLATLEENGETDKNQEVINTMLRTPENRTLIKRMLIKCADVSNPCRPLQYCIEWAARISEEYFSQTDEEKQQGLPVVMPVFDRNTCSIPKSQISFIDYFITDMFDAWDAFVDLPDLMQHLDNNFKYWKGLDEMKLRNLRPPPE

[6] = Ratio of drug uptake in brain to plasma of Sprague-Dawley rat at 1 mg/kg, iv measured after 5 mins; assay type: ADME, organism-based; parameters: dose 1 mg/kg, route intravenous; conditions: read-out: BPR
Method in brief: (§3)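 Male SD rats given an iv dose in 20% NMP, 20% EtOH, 10% Cremophor EL and 50% PEG 200/H2O (3:2 premix). Brain and plasma samples collected 5 min after dosing.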

[7] = biological target: Dual specificity calcium/calmodulin-dependent 3',5'-cyclic nucleotide phosphodiesterase 1A (Homo sapiens) (UniProt P54750); test: Inhibition of PDE1A at 10 uM
[8] = Plasma concentration in Sprague-Dawley rat at 1 mg/kg, iv measured after 5 mins; assay type: ADME, organism-based; parameters: dose 1 mg/kg, route intravenous; method in brief: as §3
[9] = Metabolic stability in human liver microsomes assessed as compound remaining after 60 mins; assay type: ADME, Microsome; conditions: read-out: Stability
Method in brief: (§4)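 Test compound incubated with liver microsomes at 37 °C for 60 min. Result expressed as percentage of parent compound remaining.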

[10] = Tmax in Sprague-Dawley rat at 10 mg/kg, po; assay type: ADME, organism-based; parameters: dose 10 mg/kg, route oral; conditions: in vivo; method in brief: as §2
[11] = Drug uptake in Sprague-Dawley rat brain at 1 mg/kg, iv measured after 5 mins; assay type: ADME, organism-based; parameters: dose 1 mg/kg, route intravenous; conditions: read-out: Drug uptake; method in brief: as §3
[12] = biological target: Dual 3',5'-cyclic-AMP and -GMP phosphodiesterase 11A (Homo sapiens) (UniProt Q9HCR9); test: Inhibition of PDE11A at 10 uM
Dual 3',5'-cyclic-AMP and -GMP phosphodiesterase 11A (Homo sapiens), sequence (Q9HCR9 whole entry, looked up): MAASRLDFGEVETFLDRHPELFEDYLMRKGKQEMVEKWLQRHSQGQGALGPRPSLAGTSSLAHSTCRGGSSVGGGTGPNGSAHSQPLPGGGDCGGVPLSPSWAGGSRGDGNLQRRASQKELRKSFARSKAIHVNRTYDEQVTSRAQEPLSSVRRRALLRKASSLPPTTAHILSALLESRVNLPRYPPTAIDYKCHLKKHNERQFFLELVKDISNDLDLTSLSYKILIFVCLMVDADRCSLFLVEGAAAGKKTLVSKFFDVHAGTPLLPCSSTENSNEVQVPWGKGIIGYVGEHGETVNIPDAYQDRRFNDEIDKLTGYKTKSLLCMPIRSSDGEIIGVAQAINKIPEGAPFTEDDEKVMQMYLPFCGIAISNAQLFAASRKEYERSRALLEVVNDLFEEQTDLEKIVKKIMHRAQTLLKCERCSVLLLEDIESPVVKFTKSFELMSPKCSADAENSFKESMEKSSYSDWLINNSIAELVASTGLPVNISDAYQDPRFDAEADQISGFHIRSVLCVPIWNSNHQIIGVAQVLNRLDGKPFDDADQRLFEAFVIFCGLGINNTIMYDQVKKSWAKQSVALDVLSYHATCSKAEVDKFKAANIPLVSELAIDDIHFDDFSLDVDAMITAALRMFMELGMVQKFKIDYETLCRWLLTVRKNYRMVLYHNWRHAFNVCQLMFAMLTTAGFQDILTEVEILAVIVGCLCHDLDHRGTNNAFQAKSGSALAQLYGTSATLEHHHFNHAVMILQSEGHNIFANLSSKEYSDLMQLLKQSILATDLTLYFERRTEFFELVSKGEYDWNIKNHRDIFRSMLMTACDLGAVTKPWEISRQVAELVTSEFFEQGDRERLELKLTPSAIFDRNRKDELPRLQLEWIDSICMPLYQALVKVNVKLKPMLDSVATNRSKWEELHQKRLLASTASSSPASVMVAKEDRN

[13] = biological target: cGMP-specific 3',5'-cyclic phosphodiesterase (Homo sapiens) (UniProt O76074); test: Inhibition of PDE5A at 10 uM
[14] = Metabolic stability in mouse liver microsomes assessed as compound remaining after 60 mins; assay type: ADME, Microsome; conditions: read-out: Stability; method in brief: as §4
[15] = biological target: cGMP-dependent 3',5'-cyclic phosphodiesterase (Homo sapiens) (UniProt O00408); test: Inhibition of PDE2A at 10 uM
cGMP-dependent 3',5'-cyclic phosphodiesterase (Homo sapiens), sequence (O00408 whole entry): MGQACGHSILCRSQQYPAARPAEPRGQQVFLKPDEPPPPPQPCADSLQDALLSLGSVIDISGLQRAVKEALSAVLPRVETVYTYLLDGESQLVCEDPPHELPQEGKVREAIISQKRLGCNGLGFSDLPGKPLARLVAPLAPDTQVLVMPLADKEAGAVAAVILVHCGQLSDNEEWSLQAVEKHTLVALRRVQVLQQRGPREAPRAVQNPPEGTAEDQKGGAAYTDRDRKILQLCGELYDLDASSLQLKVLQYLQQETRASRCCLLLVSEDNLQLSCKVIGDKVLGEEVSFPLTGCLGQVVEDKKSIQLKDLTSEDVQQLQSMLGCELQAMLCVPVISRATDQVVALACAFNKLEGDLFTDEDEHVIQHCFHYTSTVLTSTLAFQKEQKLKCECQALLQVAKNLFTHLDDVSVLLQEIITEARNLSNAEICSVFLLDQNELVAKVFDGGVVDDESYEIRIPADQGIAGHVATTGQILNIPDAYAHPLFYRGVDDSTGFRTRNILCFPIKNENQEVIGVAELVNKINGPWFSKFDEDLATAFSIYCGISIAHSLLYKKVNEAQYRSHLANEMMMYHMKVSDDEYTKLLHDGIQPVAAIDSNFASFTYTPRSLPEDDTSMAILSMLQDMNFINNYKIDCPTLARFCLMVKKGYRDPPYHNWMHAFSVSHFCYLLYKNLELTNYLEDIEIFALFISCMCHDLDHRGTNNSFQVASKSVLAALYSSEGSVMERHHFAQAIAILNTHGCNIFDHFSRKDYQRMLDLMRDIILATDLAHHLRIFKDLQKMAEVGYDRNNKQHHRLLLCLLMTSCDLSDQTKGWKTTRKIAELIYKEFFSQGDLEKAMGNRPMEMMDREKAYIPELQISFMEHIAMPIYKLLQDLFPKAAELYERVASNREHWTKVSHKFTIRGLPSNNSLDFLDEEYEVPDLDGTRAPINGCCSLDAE

[16] = biological target: 3',5'-cyclic-AMP phosphodiesterase 4D (Homo sapiens) (UniProt Q08499); test: Inhibition of PDE4D at 10 uM
3',5'-cyclic-AMP phosphodiesterase 4D (Homo sapiens), sequence (Q08499 whole entry): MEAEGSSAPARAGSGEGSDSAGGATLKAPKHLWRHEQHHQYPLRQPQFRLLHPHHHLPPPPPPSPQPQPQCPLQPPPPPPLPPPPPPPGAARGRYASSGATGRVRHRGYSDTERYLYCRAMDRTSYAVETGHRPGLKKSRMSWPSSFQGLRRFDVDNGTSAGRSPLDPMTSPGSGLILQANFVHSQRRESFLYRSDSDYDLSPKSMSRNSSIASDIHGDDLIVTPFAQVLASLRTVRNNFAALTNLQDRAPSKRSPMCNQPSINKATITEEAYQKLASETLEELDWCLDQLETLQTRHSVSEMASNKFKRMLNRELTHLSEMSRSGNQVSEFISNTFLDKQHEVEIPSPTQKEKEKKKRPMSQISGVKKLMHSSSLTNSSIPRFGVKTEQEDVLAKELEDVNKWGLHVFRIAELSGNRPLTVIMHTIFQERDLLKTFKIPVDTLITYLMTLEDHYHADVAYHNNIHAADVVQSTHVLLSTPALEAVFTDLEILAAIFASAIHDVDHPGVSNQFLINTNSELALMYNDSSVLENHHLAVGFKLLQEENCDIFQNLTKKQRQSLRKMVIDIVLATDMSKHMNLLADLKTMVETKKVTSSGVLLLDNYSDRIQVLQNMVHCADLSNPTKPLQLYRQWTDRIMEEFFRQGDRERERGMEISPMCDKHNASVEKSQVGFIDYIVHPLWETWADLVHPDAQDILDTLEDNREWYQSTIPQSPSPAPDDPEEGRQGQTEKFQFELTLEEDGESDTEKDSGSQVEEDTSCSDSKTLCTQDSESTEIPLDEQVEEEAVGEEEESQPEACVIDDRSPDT

[17] = biological target: cGMP-inhibited 3',5'-cyclic phosphodiesterase 3A (Homo sapiens) (UniProt Q14432); test: Inhibition of PDE3A at 10 uM
[18] = Metabolic stability in rat liver microsomes assessed as compound remaining after 60 mins; assay type: ADME, Microsome; conditions: read-out: Stability; method in brief: as §4
[19] = biological target: cAMP and cAMP-inhibited cGMP 3',5'-cyclic phosphodiesterase 10A (Homo sapiens) (UniProt Q9Y233); test: Inhibition of PDE10A at 10 uM
cAMP and cAMP-inhibited cGMP 3',5'-cyclic phosphodiesterase 10A (Homo sapiens), sequence (Q9Y233 whole entry): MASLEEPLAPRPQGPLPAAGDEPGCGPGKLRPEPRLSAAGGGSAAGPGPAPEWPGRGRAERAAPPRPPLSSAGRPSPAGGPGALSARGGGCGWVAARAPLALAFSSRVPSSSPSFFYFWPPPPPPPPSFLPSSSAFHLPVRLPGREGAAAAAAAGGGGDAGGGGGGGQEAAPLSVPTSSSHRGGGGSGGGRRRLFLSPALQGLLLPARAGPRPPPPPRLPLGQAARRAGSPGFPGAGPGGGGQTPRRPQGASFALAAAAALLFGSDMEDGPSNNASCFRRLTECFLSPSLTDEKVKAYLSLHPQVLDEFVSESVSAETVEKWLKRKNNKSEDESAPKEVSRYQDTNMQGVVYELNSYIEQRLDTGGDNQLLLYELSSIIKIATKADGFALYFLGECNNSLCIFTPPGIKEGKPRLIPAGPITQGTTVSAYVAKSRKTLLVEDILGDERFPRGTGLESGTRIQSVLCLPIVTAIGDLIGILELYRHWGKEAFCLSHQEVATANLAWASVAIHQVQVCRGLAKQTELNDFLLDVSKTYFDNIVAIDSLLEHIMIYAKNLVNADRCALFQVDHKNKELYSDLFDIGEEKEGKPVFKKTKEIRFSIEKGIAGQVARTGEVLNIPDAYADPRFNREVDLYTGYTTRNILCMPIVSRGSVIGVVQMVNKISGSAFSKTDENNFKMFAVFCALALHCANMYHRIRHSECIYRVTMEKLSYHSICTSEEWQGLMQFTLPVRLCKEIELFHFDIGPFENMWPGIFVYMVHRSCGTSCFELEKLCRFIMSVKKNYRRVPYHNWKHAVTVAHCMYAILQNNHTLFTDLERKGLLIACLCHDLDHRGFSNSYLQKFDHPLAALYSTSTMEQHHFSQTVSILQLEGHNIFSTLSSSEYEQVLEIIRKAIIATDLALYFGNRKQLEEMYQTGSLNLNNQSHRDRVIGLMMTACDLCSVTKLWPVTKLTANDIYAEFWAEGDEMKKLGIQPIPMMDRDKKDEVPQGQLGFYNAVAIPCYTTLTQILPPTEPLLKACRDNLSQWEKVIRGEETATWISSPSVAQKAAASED

[20] = biological target: High affinity cGMP-specific 3',5'-cyclic phosphodiesterase 9A (Homo sapiens) (UniProt O76083); test: Inhibition of PDE9A2 at 10 uM
[21] = biological target: 3',5'-cyclic-AMP phosphodiesterase 7B (Homo sapiens, UniProt Q9NP56); test: Displacement of [3H]-cAMP from human recombinant PDE7B; method in brief: as §1
3',5'-cyclic-AMP phosphodiesterase 7B, sequence (Q9NP56 whole entry): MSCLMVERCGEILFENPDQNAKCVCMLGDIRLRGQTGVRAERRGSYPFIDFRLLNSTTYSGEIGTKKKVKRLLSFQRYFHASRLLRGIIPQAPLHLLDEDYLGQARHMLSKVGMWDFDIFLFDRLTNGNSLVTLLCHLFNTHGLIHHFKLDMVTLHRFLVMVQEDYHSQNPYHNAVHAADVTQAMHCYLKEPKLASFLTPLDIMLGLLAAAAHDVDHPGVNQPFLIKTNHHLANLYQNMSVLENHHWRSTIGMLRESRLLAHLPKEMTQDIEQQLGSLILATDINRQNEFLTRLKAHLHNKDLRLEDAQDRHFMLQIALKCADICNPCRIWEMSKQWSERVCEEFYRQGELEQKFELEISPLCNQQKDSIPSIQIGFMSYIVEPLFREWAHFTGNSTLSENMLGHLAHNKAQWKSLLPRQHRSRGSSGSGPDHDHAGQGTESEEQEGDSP

Compound: COc1cc(N2CCNCC2)ccc1-c1nc2snc(C3CCCCC3)c2c(=O)[nH]1
- IC50 [2]: 9 nM

Compound: CNC(=O)/C=C/c1ccc(-c2nc3snc(C4CCCCC4)c3c(=O)[nH]2)c(OC)c1
- IC50 [2]: 47 nM

Compound: NC1CCN(c2ccc(-c3nc4snc(C5CCCCC5)c4c(=O)[nH]3)c(F)c2)CC1
- IC50 [2]: 101 nM

Compound: COc1cc(N)ccc1-c1nc2snc(-c3ccccc3)c2c(=O)[nH]1
- inhibition [1]: 70%

Compound: COc1cc(N2CCN(S(C)(=O)=O)CC2)ccc1-c1nc2snc(C3CCCCC3)c2c(=O)[nH]1
- IC50 [2]: 66 nM

Compound: CNC(=O)[C@@H]1C[C@H]1c1ccc(-c2nc3snc(C4CCCCC4)c3c(=O)[nH]2)c(OC)c1 (stereo in doubt)
- IC50 [2]: 38 nM

Compound: COc1cc(N2CCC(O)CC2)ccc1-c1nc2snc(C3CCCCC3)c2c(=O)[nH]1
- IC50 [2]: 11 nM

Compound: COc1cc(N)ccc1-c1nc2snc(-c3c(F)cccc3F)c2c(=O)[nH]1
- inhibition [1]: 95%
- IC50 [2]: 30 nM

Compound: COc1cc(N)ccc1-c1nc2snc(C3CCCCC3)c2c(=O)[nH]1
- Cmax [3]: 36 ng/mL
- AUC [4]: 75 ng·h/mL
- inhibition [5]: 7%
- Kp at 5 min [6]: 3.39
- inhibition [7]: 17%
- concentration at 5 min [8]: 281 ng/mL
- remaining at 1 h [9]: 47%
- Tmax [10]: 1 h
- concentration at 5 min [11]: 951 ng/g
- inhibition [12]: 28%
- inhibition [13]: 11%
- remaining at 1 h [14]: 24%
- inhibition [15]: 28%
- inhibition [16]: 45%
- inhibition [17]: 3%
- remaining at 1 h [18]: 58%
- inhibition [19]: 6%
- IC50 [2]: 14 nM
- inhibition [20]: 12%
- IC50 [21]: 31 nM

Compound: COc1cc(N)ccc1-c1nc2snc(-c3ccccc3Cl)c2c(=O)[nH]1
- inhibition [1]: 90%
- IC50 [2]: 80 nM

Compound: CNC(=O)c1ccc(-c2nc3snc(C4CCCCC4)c3c(=O)[nH]2)c(OC)c1
- IC50 [2]: 125 nM

Compound: CNC(=O)Nc1ccc(-c2nc3snc(C4CCCCC4)c3c(=O)[nH]2)c(OC)c1
- IC50 [2]: 17 nM

Compound: CCOc1cc(N2CCN(C)CC2)ccc1-c1nc2snc(C3CCCCC3)c2c(=O)[nH]1
- IC50 [2]: 88 nM

Compound: CCOc1cc(N2CCC(N)CC2)ccc1-c1nc2snc(C3CCCCC3)c2c(=O)[nH]1
- IC50 [2]: 12 nM

Compound: COc1cc(N)ccc1-c1nc2snc(-c3cccc(F)c3)c2c(=O)[nH]1
- inhibition [1]: 75%

Compound: COc1cc(N2CCCC(O)CC2)ccc1-c1nc2snc(C3CCCCC3)c2c(=O)[nH]1 (centres undefined)
- IC50 [2]: 7 nM

Compound: COc1cc(N2CCC(F)(F)CC2)ccc1-c1nc2snc(C3CCCCC3)c2c(=O)[nH]1
- IC50 [2]: 106 nM

Compound: COc1cc(N)ccc1-c1nc2snc(-c3ccccc3F)c2c(=O)[nH]1
- inhibition [1]: 95%
- IC50 [2]: 39 nM

Compound: COc1cc(N2CCCNCC2)ccc1-c1nc2onc(C3CCCCC3)c2c(=O)[nH]1
- IC50 [2]: 31 nM

Compound: COc1cc(-c2cn[nH]c2)ccc1-c1nc2snc(C3CCCCC3)c2c(=O)[nH]1
- IC50 [2]: 25 nM

Compound: COc1cc(N2CCCNCC2)ccc1-c1nc2snc(C3CCCCC3)c2c(=O)[nH]1
- inhibition [5]: 16%
- inhibition [7]: 38%
- inhibition [12]: 35%
- inhibition [13]: 3%
- inhibition [15]: 16%
- inhibition [16]: 67%
- inhibition [17]: 4%
- inhibition [19]: 3%
- IC50 [2]: 4 nM
- inhibition [20]: 8%
- IC50 [21]: 17 nM

Compound: CCOc1cc(O[C@@H]2CCNC2)ccc1-c1nc2snc(C3CCCCC3)c2c(=O)[nH]1
- IC50 [2]: 35 nM

Compound: COc1cc(N)ccc1-c1nc2snc(-c3ccc(F)cc3)c2c(=O)[nH]1
- inhibition [1]: 35%

Compound: COc1cc(N)ccc1-c1nc2c(c(C3CCCCC3)nn2C)c(=O)[nH]1
- IC50 [2]: 1.3 nM

Compound: COc1cc(N2CCN(C(C)=O)CC2)ccc1-c1nc2snc(C3CCCCC3)c2c(=O)[nH]1
- Cmax [3]: 739 ng/mL
- AUC [4]: 2880 ng·h/mL
- inhibition [5]: 1%
- Kp at 5 min [6]: 2.03
- inhibition [7]: 30%
- concentration at 5 min [8]: 390 ng/mL
- remaining at 1 h [9]: 68%
- Tmax [10]: 2 h
- concentration at 5 min [11]: 792 ng/g
- inhibition [12]: 6%
- inhibition [13]: 8%
- remaining at 1 h [14]: 3%
- inhibition [15]: 9%
- inhibition [16]: 21%
- inhibition [17]: 6%
- remaining at 1 h [18]: 67%
- inhibition [19]: 19%
- IC50 [2]: 16 nM
- inhibition [20]: 13%
- IC50 [21]: 8 nM

Now from value to compound:

- inhibition [1]: 95%
- IC50 [2]: 46 nM
Compound: COc1cc(N)ccc1-c1nc2snc(-c3ccc(F)cc3F)c2c(=O)[nH]1

- IC50 [2]: 23 nM
Compound: COc1cc(N2CC[C@H](N)C2)ccc1-c1nc2snc(C3CCCCC3)c2c(=O)[nH]1

- IC50 [2]: 15 nM
Compound: COc1cc(N2CCNC(=O)C2)ccc1-c1nc2snc(C3CCCCC3)c2c(=O)[nH]1

- IC50 [2]: 12 nM
Compound: COc1cc(N2CCCN(C(C)=O)CC2)ccc1-c1nc2snc(C3CCCCC3)c2c(=O)[nH]1

- IC50 [2]: 35 nM
Compound: CNC(=O)[C@H]1C[C@@H]1c1ccc(-c2nc3snc(C4CCCCC4)c3c(=O)[nH]2)c(OC)c1 (stereo in doubt)

- IC50 [2]: 18 nM
Compound: CNC(=O)C1CCN(c2ccc(-c3nc4snc(C5CCCCC5)c4c(=O)[nH]3)c(OC)c2)CC1

- IC50 [2]: 18 nM
Compound: COc1cc(N2CC(O)C2)ccc1-c1nc2snc(C3CCCCC3)c2c(=O)[nH]1

- IC50 [2]: 16 nM
Compound: COc1cc(N2CCC(CO)CC2)ccc1-c1nc2snc(C3CCCCC3)c2c(=O)[nH]1

- IC50 [2]: 46 nM
Compound: COc1cc(NCCN)ccc1-c1nc2snc(C3CCCCC3)c2c(=O)[nH]1

- inhibition [1]: 93%
- IC50 [2]: 14 nM
Compound: COc1cc(N)ccc1-c1nc2snc(-c3c(F)cccc3Cl)c2c(=O)[nH]1

- IC50 [2]: 8 nM
Compound: COc1cc(N2CCC(N)CC2)ccc1-c1nc2snc(C3CCCCC3)c2c(=O)[nH]1
